Assay results gathered from unrelated publications.
Each line is one published result; the experiments were not run side by side.
Target: Histone deacetylase 8 (HDAC8, Homo sapiens, UniProt Q9BY41)
Read-out: enzyme activity
Action: inhibitor
Sequence (Q9BY41 1-377, as in one of the studies): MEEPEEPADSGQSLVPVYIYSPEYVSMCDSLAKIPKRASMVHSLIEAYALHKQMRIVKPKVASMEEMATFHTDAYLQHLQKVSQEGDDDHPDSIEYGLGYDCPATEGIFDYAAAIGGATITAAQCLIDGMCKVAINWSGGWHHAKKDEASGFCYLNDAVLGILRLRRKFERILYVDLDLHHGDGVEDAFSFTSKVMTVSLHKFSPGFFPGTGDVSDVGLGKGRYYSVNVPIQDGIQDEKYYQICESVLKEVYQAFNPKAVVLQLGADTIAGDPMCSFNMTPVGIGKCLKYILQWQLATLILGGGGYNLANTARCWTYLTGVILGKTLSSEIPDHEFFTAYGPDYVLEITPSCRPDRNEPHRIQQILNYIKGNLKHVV

`Nc1ccc(-c2ccncc2)cc1NC(=O)N1CCCC1` gave an IC50 of over 33.3 µM.
`CCCON(Cc1ccc(C(=O)NO)cc1)C(=O)Nc1ccccc1` gave an IC50 of 4.64 µM (fluorescence).
For `O=C(CCCCCCC(=O)N[c-]1cccc1)NO.[Fe+2].c1cc[cH-]c1`, the IC50 was 1.36 µM (fluorescence).
The IC50 of `CC(C)C[C@H]1CC(=O)N2CCC[C@H]2C(=O)N[C@@H](CCCCCC(=O)NO)C(=O)N[C@@H](Cc2c[nH]c3ccccc23)C(=O)N1` is reported as 0.18 µM.
The IC50 of `O=c1c(O)c(-c2ccc(O)c(O)c2)oc2cc(O)cc(O)c12` is reported as 7.72 µM.
`CCCON(Cc1ccc(C(=O)NO)cc1)C(=O)Nc1ccc(N(C)C)cc1` gave an IC50 of 4.46 µM (fluorescence).
With `CCCC[C@H](NC(=O)[C@H](C)c1c(C)[nH]c2ccc(O)cc12)c1ncc(-c2cc3ccccc3nc2OC)[nH]1` the IC50 was over 45 µM.
`O=C(/C=C/c1ccc(O)c(O)c1)O[C@@H]1C[C@](O)(C(=O)O)C[C@@H](O)[C@H]1O` gave an IC50 of 8.62 µM.
